# Results pooled from the literature.
# Each line is one published result; the experiments were not run side by side.
# CYP2C9: Cytochrome P450 2C9 (CYP2C9, Homo sapiens, UniProt P11712)
# DPP4: Dipeptidyl peptidase 4 (DPP4, Homo sapiens, UniProt P27487)
# SLC22A13: SLC22A13 (Homo sapiens, UniProt Q9Y226)
Structure (SMILES),target,assay,test system,conditions,IC50 [µM]
CN(C)c1ncnc2c1ncn2[C@@H]1O[C@H](CCl)[C@@H](NC(=O)[C@@H](CSC(c2ccccc2)c2ccccc2)NC(=O)OC(C)(C)C)[C@H]1O,"Aminopeptidase N (ANPEP, Homo sapiens, UniProt P15144)","enzyme activity, inhibitor, fluorescence",,,> 100
CC[C@@](N)(c1cnc(C(F)(F)F)c(Cl)c1)c1c2ncn(C3CC3)c(=O)c2nn1C,"Cytochrome P450 2C8 (CYP2C8, Homo sapiens, UniProt P10632)","enzyme activity, inhibitor","human, liver microsomes",pH 7.4,> 20
CC(=O)N[C@H]1Cc2ccc(cc2)OC/C=C/C[C@@H](C(=O)N[C@@H](CCCNC(=N)N)C(=O)c2nc3ccccc3s2)NC(=O)[C@H](CC(C)C)NC1=O,"Hepatocyte growth factor activator serine protease (Homo sapiens, UniProt Q04756)","enzyme activity, inhibitor, fluorescence",,with preincubation,0.053
COc1cc(O)c2c(c1)C(=O)c1cc(C)cc(O)c1C2=O,CYP2C9,"enzyme activity, inhibitor","human, liver microsomes",pH 7.4,7.44
Cn1c(=O)cc(N2CCC(N)CC2)n(Cc2nc3ccccc3c(=O)n2-c2ccccc2)c1=O,DPP4,"enzyme activity, inhibitor",,,> 100
Nc1ncnc2c1ncn2[C@@H]1O[C@H](CO)[C@@H](O)[C@H]1O,SLC22A13,"transporter uptake, inhibitor, radiometric",,oocytes,> 5000
Cn1nc2c(=O)n(C3CC3)ccc2c1[C@](O)(c1cnc(C(F)(F)F)c(Cl)c1)C(F)(F)F,CYP2C9,"enzyme activity, inhibitor","human, liver microsomes",pH 7.4,> 20
Cn1c(=O)cc(N2CCC(N)CC2)n(Cc2nc3ccccc3c(=O)n2-c2ccc(F)cc2)c1=O,DPP4,"enzyme activity, inhibitor",,,63.4
CCCCNC(=O)N[C@H]1CSCc2cc(CSCCNC(=O)CN3CCN(CC(=O)O)CCN(CC(=O)O)CC3)cc(c2)CSC[C@@H](C(=O)O)NC(=O)[C@H](Cc2ccccc2)NC(=O)[C@H](CCC(N)=O)NC(=O)[C@H]([C@@H](C)O)NC(=O)[C@@H]2CCCN2C(=O)[C@@H]2CCCN2C1=O,"Prolyl endopeptidase FAP (FAP, Homo sapiens, UniProt Q12884)","ligand displacement, radioligand",,,0.0317
Cc1ccc(-n2c(Cn3c(N4CCC(N)CC4)cc(=O)n(C)c3=O)nc3ccccc3c2=O)cc1,DPP4,"enzyme activity, inhibitor",,,> 100
N#C[C@@]12C[C@@H]1[C@@H](n1cnc3c(N[C@@H](C4CCC4)C4CC4)nc(I)nc31)[C@H](O)[C@@H]2O,CYP2C9,"enzyme activity, inhibitor",,,8.64
Cn1c(=O)cc(N2CCC(N)CC2)n(Cc2nc3ccc(Br)cc3c(=O)n2-c2ccc(F)cc2)c1=O,DPP4,"enzyme activity, inhibitor",,,44.4
CC1(CN)CCN(c2cnc3c(Sc4ccncc4Cl)n[nH]c3n2)CC1,"Tyrosine-protein phosphatase non-receptor type 6 (PTPN6, Homo sapiens, UniProt P29350)","enzyme activity, inhibitor",,,> 100
Cn1c(=O)c2c(ncn2C)n(C)c1=O,SLC22A13,"transporter uptake, inhibitor, radiometric",,oocytes,> 2000
Cn1c(=O)cc(N2CCC(N)CC2)n(Cc2nc3ccccc3c(=O)n2-c2cccc(C(F)(F)F)c2)c1=O,DPP4,"enzyme activity, inhibitor",,,58.1
